What was measured:
[1] = test system: eEF2 phosphorylation in MDA-MB-453 cells; assay: Western blot of phospho-eEF2; type: cell-based, human
Procedure, shortened: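 MDA-MB-453 grown in L15 with 10% FBS, 1 mmol/L pyruvate, 0.5 mg/mL geneticin, no CO2. Seeded at 2×10^5 cells/well; 24 h later given test compound at several concentrations for 6 h. Lysed in 2× SDS loading buffer, 95 °C 10 min, on 10% gels to PVDF, milk-blocked. Probed overnight at 4 °C for phospho-eEF2 Thr56 and eEF2, β-actin loading control. Fluorescent secondary read-out. Three independent experiments in duplicate, mean ±SEM.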

cells = details: at high concentrations; cited from earlier work
[2] = test system: eEF2 phosphorylation in H1299 cells; assay: Western blot of phospho-eEF2 in H1299 cells; type: cell-based, human; details: 6 h treatment
[3] = test system: eEF2 phosphorylation in HCT116 cells; assay: Western blot of phospho-eEF2 in HCT116 cells; type: cell-based, human; details: 6 h treatment
eEF2K in cells = details: cited from earlier work
eEF2K = details: cited from earlier work

CCn1c(=O)c2cc(C(N)=O)c(N)nc2n(C2CC2)c1=O [A484954]
effect on eEF2 phosphorylation (p-eEF2) ([1]; MDA-MB-453 cells, 6 h treatment): capable of inhibiting eEF2 phosphorylation | total protein level of eEF2 ([1]; in the cell): not affected | cytotoxicity (cells): cytotoxic at high concentrations | effect on eEF2 phosphorylation (p-eEF2) [2]: capable of inhibiting eEF2 phosphorylation | effect on eEF2 phosphorylation (p-eEF2) [3]: capable of inhibiting eEF2 phosphorylation | potency on eEF2K in cells (eEF2K in cells): rather low potency

CCCCCCCCCCCCCCCC[n+]1ccn(Cc2ccccc2)c1C.[I-] [NH125, 1-Benzyl-3-cetyl-2-methylimidazolium iodide]
effect on eEF2K activity in vitro (eEF2K): inhibits eEF2K activity | effect on eEF2 phosphorylation in vivo (eEF2K in cells): promotes eEF2 phosphorylation

c1cnc2sccc2c1 [Thieno [2,3-b] pyridine]
inhibitory effects on eEF2K in cells (eEF2K in cells): weak inhibitory effects
